Active and inactive are the calls of the source. The rule behind the calls is not given here.
Legend:
PC-3 [1] = test: Cytotoxicity against human PC3 cells assessed as cell death at IC50 by quantitative video microscopy analysis; assay type: functional, cell-based
Summary of the method: (§1)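 PC3 cells were treated for 72 h at a single concentration taken from the 72 h MTT growth assay and followed by computer-assisted phase-contrast videomicroscopy. Dead cells were scored as rounded and refringent, and cytostatic action was distinguished as inhibited proliferation without cell death. Morphology was examined at ×100 and, for high-magnification views, ×500.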

PC-3 [2] = test: Growth inhibition of human PC3 cells after 72 hrs by MTT colorimetric assay; assay type: functional; settings: PC-3, 72 h
Summary of the method: (§2)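 Cells were exposed to the compound over a range of concentrations for three days (72 h) and growth was read by MTT colorimetric assay. IC50 is the concentration that reduces global growth of the cell population by 50%.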

SK-MEL-28 = test: Growth inhibition of human SK-MEL-28 cells after 72 hrs by MTT colorimetric assay; assay type: functional; settings: SK-MEL-28, 72 h; summary of the method: as §2
PC-3 [3] = test: Cytostatic activity in human PC3 cells at IC50 by quantitative video microscopy analysis; assay type: functional, cell-based; summary of the method: as §1
LoVo = test: Growth inhibition of human LoVo cells after 72 hrs by MTT colorimetric assay; assay type: functional; summary of the method: as §2
[4] = Growth inhibition of human Hs683 cells after 72 hrs by MTT colorimetric assay; assay type: functional; settings: Hs 683, 72 h; summary of the method: as §2
A549 = test: Growth inhibition of human A549 cells after 72 hrs by MTT colorimetric assay; assay type: functional; settings: A549, 72 h; summary of the method: as §2
[5] = Growth inhibition of human U373 cells after 72 hrs by MTT colorimetric assay; assay type: functional, U-373MG ATCC; settings: U373 MG; summary of the method: as §2
PC-3 [6] = test: Induction of apoptosis in human PC3 cells assessed as vacuolization after 72 hrs at IC50 by quantitative video microscopy analysis; assay type: functional, cell-based

SMILES	Activity (PC-3 [1])	GI50 (PC-3 [2]) [µM]	GI50 (SK-MEL-28) [µM]	Activity (PC-3 [3])	GI50 (LoVo) [nM]	GI50 [4] [µM]	GI50 (A549) [µM]	GI50 [5] [µM]	Activity (PC-3 [6])
[C-]#[N+][C@@]1(C)CC[C@H]2[C@H]3[C@@H](C(=C)CC[C@H]31)[C@H](CC(=C)C)C[C@@H]2C	Active	7							
[C-]#[N+]C(C)(C)C[C@@H]1C[C@H](C)[C@H]2CC[C@](C)([N+]#[C-])[C@@H]3CCC(=C)[C@@H]1[C@H]23		3	32	Active	3000	4	16	10	
[C-]#[N+]C(C)(C)C[C@@H]1C[C@H](C)[C@H]2CC[C@H](C)[C@@]3([N+]#[C-])CCC(=C)[C@@H]1[C@H]23 [DIISOCYANOAMPHILECTENE]		1	6	Active	3000	50	42	25	
[C-]#[N+][C@@]1(C)CC[C@H]2[C@H]3[C@@H](C(=C)CC[C@H]31)[C@H](C=C(C)C)C[C@@H]2C	Active	7							Active
